Key:
Integrin alpha-4/beta-1 [1] = molecular target: T1, Integrin alpha-4/beta-1 (Homo sapiens, UniProt P05556+P13612); assay: Inhibition of VCAM binding to Alpha4-beta1 integrin of human eosinophil cell; type: protein-complex assay
Integrin alpha-4/beta-1 [2] = molecular target: T1, Integrin alpha-4/beta-1; assay: Inhibition of Alpha4-beta1 integrin in Jurkat cells; type: cell-based
Summary of the method: (§1)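 Calcein-labelled Jurkat cells were allowed to bind human recombinant sVCAM-1 in the presence of serial dilutions of compound, giving IC50. Values are means ± standard error of the number of independent experiments.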

Integrin alpha-4/beta-1 [3] = molecular target: T1, Integrin alpha-4/beta-1; assay: Inhibition of human recombinant sVCAM-1 binding to alpha4-beta1 integrin (VLA-4) in ELISA; type: protein-complex assay
Integrin alpha-4/beta-1 [4] = molecular target: T1, Integrin alpha-4/beta-1; assay: Inhibition of Alpha4-beta1 integrin in Jurkat cells (Not active); type: cell-based; summary of the method: as §1

T1 sequence (P05556 whole entry): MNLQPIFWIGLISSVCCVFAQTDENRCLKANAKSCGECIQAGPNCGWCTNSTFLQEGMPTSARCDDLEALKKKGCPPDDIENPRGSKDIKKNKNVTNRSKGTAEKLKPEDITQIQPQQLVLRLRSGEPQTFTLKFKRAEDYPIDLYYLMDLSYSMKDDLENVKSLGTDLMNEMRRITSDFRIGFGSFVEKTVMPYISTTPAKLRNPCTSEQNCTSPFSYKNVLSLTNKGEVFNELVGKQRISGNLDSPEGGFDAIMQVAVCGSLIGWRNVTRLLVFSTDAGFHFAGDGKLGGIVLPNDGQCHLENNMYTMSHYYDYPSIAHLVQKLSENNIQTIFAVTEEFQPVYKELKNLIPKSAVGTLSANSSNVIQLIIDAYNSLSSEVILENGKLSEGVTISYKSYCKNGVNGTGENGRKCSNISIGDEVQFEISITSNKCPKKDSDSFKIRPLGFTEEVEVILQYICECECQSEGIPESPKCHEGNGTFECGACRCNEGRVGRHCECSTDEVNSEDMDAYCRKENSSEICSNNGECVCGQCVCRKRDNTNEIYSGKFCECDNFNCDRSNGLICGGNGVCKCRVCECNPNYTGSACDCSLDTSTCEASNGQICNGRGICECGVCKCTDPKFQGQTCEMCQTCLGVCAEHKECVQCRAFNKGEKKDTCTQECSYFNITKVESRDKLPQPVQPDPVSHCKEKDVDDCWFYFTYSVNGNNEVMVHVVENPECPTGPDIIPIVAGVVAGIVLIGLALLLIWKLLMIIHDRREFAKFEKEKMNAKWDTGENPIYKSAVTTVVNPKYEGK
T1 sequence (P13612 whole entry): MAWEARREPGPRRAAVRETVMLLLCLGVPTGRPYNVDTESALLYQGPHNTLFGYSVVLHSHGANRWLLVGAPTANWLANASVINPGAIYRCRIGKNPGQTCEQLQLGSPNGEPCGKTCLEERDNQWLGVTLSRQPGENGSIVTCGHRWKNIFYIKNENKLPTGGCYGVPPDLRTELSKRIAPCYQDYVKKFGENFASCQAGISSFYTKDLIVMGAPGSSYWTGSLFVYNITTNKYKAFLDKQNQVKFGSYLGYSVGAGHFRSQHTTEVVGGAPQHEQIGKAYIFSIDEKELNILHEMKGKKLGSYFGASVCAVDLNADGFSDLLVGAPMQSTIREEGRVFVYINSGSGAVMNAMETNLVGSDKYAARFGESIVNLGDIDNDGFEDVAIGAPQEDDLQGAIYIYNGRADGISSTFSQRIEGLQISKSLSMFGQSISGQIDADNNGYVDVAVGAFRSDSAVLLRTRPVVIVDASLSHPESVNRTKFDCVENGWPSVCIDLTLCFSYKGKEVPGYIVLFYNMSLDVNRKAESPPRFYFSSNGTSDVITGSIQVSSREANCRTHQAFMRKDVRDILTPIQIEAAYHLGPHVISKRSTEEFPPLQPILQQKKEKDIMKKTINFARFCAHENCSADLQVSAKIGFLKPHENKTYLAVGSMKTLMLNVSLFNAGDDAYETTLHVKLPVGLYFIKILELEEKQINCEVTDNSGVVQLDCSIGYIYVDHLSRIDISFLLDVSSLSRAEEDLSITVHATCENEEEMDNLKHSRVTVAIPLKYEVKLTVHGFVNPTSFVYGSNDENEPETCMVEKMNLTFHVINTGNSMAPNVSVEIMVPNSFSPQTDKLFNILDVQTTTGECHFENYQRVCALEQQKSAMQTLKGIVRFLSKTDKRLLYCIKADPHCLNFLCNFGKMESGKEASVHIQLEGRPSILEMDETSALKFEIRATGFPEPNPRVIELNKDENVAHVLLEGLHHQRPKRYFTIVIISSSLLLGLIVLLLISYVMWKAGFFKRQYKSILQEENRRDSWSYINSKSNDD

Structure (SMILES)	IC50 (Integrin alpha-4/beta-1 [1]) [nM]	IC50 (Integrin alpha-4/beta-1 [2]) [nM]	IC50 (Integrin alpha-4/beta-1 [3])	IC50 (Integrin alpha-4/beta-1 [4])
Cc1ccccc1NC(=O)Nc1ccc(CC(=O)N[C@@H](CC(C)C)C2=NOC(CCC(=O)O)(CCC(=O)O)C2)cc1	347	67	–	–
Cc1ccccc1NC(=O)Nc1ccc(CC(=O)N[C@@H](CC(C)C)c2ncc(CCC(N)=O)s2)cc1	–	–	Not Active	–
Cc1ccccc1NC(=O)Nc1ccc(CC(=O)N[C@@H](CC(C)C)C2=NOC(CCC(=O)O)C2)cc1 (stereo partly drawn)	495	88	–	–
Cc1ccccc1NC(=O)Nc1ccc(CC(=O)N[C@@H](CC(C)C)c2nc(CCC(=O)O)cs2)cc1	–	2040	–	–
Cc1ccccc1NC(=O)Nc1ccc(CC(=O)N[C@@H](CC(C)C)c2cc(-c3cccc(C(=O)O)c3)on2)cc1	–	–	–	Not Active
Cc1ccccc1NC(=O)Nc1ccc(CC(=O)N[C@@H](CC(C)C)c2cc(-c3ccccc3C(=O)O)on2)cc1	–	–	–	Not Active
Cc1ccccc1NC(=O)Nc1ccc(CC(=O)N[C@@H](CC(C)C)c2cc(CCCC(=O)O)on2)cc1	–	1800	–	–
Cc1ccccc1NC(=O)Nc1ccc(CC(=O)N[C@@H](CC(C)C)c2cc(CCC(=O)O)on2)cc1	143	27	–	–
Cc1ccccc1NC(=O)Nc1ccc(CC(=O)N[C@@H](CC(C)C)c2ncc(CCC(=O)O)o2)cc1	171	45	–	–
Cc1ccccc1NC(=O)Nc1ccc(CC(=O)N[C@@H](CC(C)C)c2ncc(CCC(=O)O)s2)cc1	180	16	–	–
COc1cc(CC(=O)N[C@@H](CC(C)C)c2cc(CCC(=O)O)on2)ccc1NC(=O)Nc1ccccc1C	1	0.69	–	–
Cc1ccccc1NC(=O)Nc1ccc(CC(=O)N[C@@H](CC(C)C)c2ncc(CC(=O)O)s2)cc1	–	2400	–	–

From ChEMBL document CHEMBL1133975, “Isoxazolyl, oxazolyl, and thiazolylpropionic acid derivatives as potent alpha(4)beta(1) integrin antagonists” (Bioorg Med Chem Lett, 2001)
